What was measured:
[1] = molecular target: Tyrosine-protein kinase ITK/TSK (Homo sapiens) (UniProt Q08881); experiment: Inhibition of ITK (unknown origin) at 1 uM relative to control
[2] = organism: Homo sapiens; experiment: Inhibition of 746 to 750 truncated EGFR (unknown origin) at 1 uM relative to control
[3] = test system: NCI-H1975; experiment: In vivo anti tumor activity against human NCI-H1975 cells xenografted in nude C.B-17 SCID mouse model assessed as tumor volume at 5 mg/kg, ig for 18 days measured twice a week (reference value: 948.05 mm3); format: functional
[4] = molecular target: Receptor-type tyrosine-protein kinase FLT3 (Homo sapiens) (UniProt P36888); experiment: Inhibition of FLT3 (unknown origin) at 1 uM relative to control
[5] = molecular target: Serine/threonine-protein kinase Chk1 (Homo sapiens) (UniProt O14757); experiment: Inhibition of CHEK1 (unknown origin) at 1 uM relative to control
[6] = molecular target: Inhibitor of nuclear factor kappa-B kinase subunit beta (Homo sapiens) (UniProt O14920); experiment: Inhibition of IKBKB (unknown origin) at 1 uM relative to control
[7] = molecular target: Ribosomal protein S6 kinase beta-1 (Homo sapiens) (UniProt P23443); experiment: Inhibition of RPS6KB1 (unknown origin) at 1 uM relative to control
Ribosomal protein S6 kinase beta-1 (Homo sapiens), sequence (P23443 whole entry, looked up, the tested form may be a part): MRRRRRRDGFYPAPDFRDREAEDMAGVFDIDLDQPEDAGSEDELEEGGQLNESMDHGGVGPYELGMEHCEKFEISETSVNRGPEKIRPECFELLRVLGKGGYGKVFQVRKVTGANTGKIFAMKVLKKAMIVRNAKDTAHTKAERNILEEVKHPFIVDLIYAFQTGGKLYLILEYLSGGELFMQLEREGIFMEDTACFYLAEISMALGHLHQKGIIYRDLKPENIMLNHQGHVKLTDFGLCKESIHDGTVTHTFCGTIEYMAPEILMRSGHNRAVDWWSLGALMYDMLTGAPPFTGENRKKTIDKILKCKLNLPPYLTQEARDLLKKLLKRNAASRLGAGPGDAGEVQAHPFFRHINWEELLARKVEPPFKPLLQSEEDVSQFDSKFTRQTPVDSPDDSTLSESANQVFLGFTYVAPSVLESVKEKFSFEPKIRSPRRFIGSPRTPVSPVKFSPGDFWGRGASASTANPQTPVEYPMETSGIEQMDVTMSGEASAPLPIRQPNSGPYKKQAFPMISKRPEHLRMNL

[8] = molecular target: Epidermal growth factor receptor (Homo sapiens, UniProt P00533); experiment: Inhibition of human recombinant cytoplasmic GST-tagged EGFR (668 to 1210 residues) expressed in baculovirus using TK-substrate-biotin preincubated for 15 mins followed by substrate addition measured after 60 mins by FRET-based Z'-Lyte assay; details: read-out: IC50
Epidermal growth factor receptor, sequence (P00533 whole entry, the tested form may be a part): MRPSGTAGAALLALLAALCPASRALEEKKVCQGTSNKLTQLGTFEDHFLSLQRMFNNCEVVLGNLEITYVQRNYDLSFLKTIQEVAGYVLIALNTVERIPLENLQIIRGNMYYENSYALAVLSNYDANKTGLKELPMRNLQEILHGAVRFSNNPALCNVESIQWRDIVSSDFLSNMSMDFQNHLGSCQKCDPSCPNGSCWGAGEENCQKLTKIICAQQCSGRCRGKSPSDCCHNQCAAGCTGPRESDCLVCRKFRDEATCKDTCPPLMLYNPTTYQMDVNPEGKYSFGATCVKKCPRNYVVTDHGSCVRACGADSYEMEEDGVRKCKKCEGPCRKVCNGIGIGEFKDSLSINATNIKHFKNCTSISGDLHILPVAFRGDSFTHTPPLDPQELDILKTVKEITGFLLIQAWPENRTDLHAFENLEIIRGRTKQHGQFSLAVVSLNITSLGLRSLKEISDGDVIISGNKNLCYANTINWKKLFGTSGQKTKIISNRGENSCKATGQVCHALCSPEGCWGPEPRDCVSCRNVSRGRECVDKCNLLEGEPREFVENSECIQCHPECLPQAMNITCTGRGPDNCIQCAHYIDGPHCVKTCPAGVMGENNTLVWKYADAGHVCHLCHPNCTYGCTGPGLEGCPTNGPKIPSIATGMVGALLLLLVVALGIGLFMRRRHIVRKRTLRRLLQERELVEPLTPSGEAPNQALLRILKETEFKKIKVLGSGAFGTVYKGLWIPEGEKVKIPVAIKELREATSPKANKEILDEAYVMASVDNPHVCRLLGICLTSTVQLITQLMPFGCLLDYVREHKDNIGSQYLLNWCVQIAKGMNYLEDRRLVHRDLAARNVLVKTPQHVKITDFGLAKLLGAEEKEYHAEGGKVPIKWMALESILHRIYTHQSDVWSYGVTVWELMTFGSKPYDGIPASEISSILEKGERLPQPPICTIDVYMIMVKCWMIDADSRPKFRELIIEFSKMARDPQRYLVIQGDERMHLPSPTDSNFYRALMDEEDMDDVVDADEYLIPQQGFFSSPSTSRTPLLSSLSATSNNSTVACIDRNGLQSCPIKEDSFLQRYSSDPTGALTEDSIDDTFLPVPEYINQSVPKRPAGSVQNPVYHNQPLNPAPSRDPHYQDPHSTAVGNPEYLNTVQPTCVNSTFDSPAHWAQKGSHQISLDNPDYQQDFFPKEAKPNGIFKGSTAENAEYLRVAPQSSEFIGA

[9] = test system: HCC827; experiment: Antiproliferative activity against human HCC827 cells harboring EGFR E746-A750 deletion mutant; format: functional, cell-based
[10] = Intrinsic clearance in monkey liver microsomes; format: ADME, Macaca mulatta, microsome; details: rhesus monkey, read-out: CLH
[11] = Half life in rat hepatocytes; format: ADME, cell-based, Hepatocyte
[12] = molecular target: Tyrosine-protein kinase JAK3 (Homo sapiens) (UniProt P52333); experiment: Inhibition of JAK3 (unknown origin) at 1 uM relative to control
[13] = molecular target: Tyrosine-protein kinase Blk (Homo sapiens) (UniProt P51451); experiment: Inhibition of BLK (unknown origin) at 1 uM relative to control
Tyrosine-protein kinase Blk (Homo sapiens), sequence (P51451 2-505 limits assumed): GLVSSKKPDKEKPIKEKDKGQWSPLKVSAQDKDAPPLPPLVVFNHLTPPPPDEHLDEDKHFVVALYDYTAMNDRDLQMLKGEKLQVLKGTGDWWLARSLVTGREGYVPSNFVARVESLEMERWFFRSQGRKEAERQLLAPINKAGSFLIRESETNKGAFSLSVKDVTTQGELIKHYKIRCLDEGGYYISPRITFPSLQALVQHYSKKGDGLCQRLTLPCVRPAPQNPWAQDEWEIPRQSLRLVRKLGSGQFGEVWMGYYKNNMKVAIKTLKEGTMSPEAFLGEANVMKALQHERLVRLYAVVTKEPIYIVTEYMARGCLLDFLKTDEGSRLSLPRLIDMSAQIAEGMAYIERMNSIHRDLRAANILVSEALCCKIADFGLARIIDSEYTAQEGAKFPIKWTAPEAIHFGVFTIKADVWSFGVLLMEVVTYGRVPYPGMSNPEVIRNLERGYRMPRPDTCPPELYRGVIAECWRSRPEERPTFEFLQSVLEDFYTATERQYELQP

[14] = molecular target: Protein kinase C alpha type (Homo sapiens) (UniProt P17252); experiment: Inhibition of PRKCA (unknown origin) at 1 uM relative to control
[15] = AUC (0 to infinity) in Sprague-Dawley rat at 1 mg/kg, iv by LC-MS/MS analysis; format: ADME, organism-based; parameters: dose 1 mg/kg, time infinity, route intravenous; details: in vivo
[16] = molecular target: cAMP-dependent protein kinase catalytic subunit alpha (Homo sapiens) (UniProt P17612); experiment: Inhibition of PRKACA (unknown origin) at 1 uM relative to control
[17] = molecular target: Tyrosine-protein kinase BTK (Homo sapiens) (UniProt Q06187); experiment: Inhibition of BTK (unknown origin) at 1 uM relative to control
[18] = molecular target: Mast/stem cell growth factor receptor Kit (Homo sapiens) (UniProt P10721); experiment: Inhibition of KIT (unknown origin) at 1 uM relative to control
[19] = molecular target: Tyrosine-protein kinase Tec (Homo sapiens) (UniProt P42680); experiment: Inhibition of TEC (unknown origin) at 1 uM relative to control
Tyrosine-protein kinase Tec (Homo sapiens), sequence (P42680 whole entry): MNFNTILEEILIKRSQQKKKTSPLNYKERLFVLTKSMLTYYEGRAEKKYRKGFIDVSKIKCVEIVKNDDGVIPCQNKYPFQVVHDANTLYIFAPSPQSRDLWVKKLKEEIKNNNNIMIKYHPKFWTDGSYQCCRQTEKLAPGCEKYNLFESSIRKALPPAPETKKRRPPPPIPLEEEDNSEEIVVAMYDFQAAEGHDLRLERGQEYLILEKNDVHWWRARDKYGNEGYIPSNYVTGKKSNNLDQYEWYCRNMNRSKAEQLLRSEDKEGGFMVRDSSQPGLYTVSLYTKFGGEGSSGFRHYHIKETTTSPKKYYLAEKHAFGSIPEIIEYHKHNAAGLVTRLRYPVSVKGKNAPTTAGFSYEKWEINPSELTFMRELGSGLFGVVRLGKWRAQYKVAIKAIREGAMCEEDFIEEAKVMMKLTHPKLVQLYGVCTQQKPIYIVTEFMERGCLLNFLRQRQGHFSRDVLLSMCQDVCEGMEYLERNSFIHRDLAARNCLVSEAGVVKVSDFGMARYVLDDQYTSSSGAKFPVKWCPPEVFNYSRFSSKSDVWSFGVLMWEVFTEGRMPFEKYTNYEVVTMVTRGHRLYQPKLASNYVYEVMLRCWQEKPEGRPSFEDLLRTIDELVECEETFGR

[20] = test system: NCI-H1975; experiment: In vivo anti tumor activity against human NCI-H1975 cells xenografted in nude C.B-17 SCID mouse model assessed as tumor growth inhibition at 5 mg/kg, ig for 18 days measured twice a week relative to control; format: functional; details: NCI-H1975, po, 432 h, read-out: TGI
Summary of the method: (§1)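 H1975 s.c. xenografts (5 × 10^6 cells) were grown in C.B-17 SCID mice and randomized at 100-150 mm3 (n = 9). Mice were dosed intragastrically once daily for 18 days against a PBS control. TGI% = (TWcontrol − TWtreatment)/TWcontrol × 100, where TW is the mean tumor weight on day 18.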

[21] = Intrinsic clearance in mouse liver microsomes; format: ADME, microsome; details: read-out: CLH
[22] = molecular target: Insulin receptor-related protein (Homo sapiens) (UniProt P14616); experiment: Inhibition of INSRR (unknown origin) at 1 uM relative to control
[23] = molecular target: Dual specificity protein kinase CLK1 (Homo sapiens) (UniProt P49759); experiment: Inhibition of CLK1 (unknown origin) at 1 uM relative to control
[24] = Cmax in Sprague-Dawley rat at 10 mg/kg, po administered via gavage after 24 hrs by LC-MS/MS analysis; format: ADME, organism-based; parameters: dose 10 mg/kg, route oral; details: in vivo
Summary of the method: (§2)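 Male Sprague-Dawley rats (200-240 g) received 1 mg/kg by tail-vein injection in 2% DMSO, 20% PEG400 and 78% buffered saline, or 10 mg/kg by oral gavage in 0.5% methylcellulose. Orbital sinus blood was drawn into heparinized tubes at 2, 5, 15 and 30 min and at 1, 2, 4, 8, 12 and 24 h, then centrifuged. Plasma was measured by LC/MS/MS in SRM mode, with non-compartmental analysis.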

[25] = molecular target: Protein kinase C beta type (Homo sapiens) (UniProt P05771); experiment: Inhibition of PRKCB1 (unknown origin) at 1 uM relative to control
Protein kinase C beta type (Homo sapiens), sequence (P05771 2-671 limits assumed): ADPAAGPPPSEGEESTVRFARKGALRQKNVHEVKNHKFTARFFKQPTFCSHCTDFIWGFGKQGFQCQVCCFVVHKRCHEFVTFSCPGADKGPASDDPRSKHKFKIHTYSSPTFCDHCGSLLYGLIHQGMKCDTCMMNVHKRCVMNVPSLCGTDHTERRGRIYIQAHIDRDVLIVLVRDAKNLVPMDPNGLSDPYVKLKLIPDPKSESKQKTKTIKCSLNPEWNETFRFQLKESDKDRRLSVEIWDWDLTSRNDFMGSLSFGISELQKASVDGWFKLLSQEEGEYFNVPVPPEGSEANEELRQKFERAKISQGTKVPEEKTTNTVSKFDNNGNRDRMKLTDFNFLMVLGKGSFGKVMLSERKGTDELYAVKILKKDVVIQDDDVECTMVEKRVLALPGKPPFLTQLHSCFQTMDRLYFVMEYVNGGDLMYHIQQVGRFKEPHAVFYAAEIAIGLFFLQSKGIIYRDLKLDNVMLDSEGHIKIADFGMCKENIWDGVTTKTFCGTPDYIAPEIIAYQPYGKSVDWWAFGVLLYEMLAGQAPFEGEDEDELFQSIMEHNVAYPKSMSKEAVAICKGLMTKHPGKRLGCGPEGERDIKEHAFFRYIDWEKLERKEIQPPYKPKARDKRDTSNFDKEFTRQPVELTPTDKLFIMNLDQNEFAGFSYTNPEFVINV

[26] = molecular target: Inhibitor of nuclear factor kappa-B kinase subunit alpha (Homo sapiens) (UniProt O15111); experiment: Inhibition of CHUK (unknown origin) at 1 uM relative to control
Inhibitor of nuclear factor kappa-B kinase subunit alpha (Homo sapiens), sequence (O15111 whole entry): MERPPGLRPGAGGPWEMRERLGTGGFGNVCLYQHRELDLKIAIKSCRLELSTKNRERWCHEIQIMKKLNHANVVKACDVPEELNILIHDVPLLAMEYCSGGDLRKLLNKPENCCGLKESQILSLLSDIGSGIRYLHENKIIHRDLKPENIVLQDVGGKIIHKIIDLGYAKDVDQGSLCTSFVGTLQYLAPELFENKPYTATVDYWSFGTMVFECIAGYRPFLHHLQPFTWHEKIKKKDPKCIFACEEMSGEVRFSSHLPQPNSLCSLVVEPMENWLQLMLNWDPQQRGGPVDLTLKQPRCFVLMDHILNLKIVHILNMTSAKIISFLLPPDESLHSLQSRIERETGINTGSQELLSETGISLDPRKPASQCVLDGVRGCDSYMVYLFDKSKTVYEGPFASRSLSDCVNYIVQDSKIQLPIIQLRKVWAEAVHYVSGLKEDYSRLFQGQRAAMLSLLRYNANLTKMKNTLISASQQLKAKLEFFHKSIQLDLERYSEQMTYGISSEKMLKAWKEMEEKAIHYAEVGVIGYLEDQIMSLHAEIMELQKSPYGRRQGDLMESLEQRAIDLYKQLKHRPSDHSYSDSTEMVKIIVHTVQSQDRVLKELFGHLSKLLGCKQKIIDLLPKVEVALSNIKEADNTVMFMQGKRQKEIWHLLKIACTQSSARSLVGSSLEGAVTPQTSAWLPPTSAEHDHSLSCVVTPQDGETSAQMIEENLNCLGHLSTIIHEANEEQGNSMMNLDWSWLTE

[27] = molecular target: Testis-specific serine/threonine-protein kinase 1 (Homo sapiens) (UniProt Q9BXA7); experiment: Inhibition of STK22D (unknown origin) at 1 uM relative to control
[28] = molecular target: Tyrosine-protein kinase Yes (Homo sapiens) (UniProt P07947); experiment: Inhibition of YES1 (unknown origin) at 1 uM relative to control
[29] = test system: NCI-H1975; experiment: In vivo anti tumor activity against human NCI-H1975 cells xenografted in nude C.B-17 SCID mouse model assessed as tumor growth inhibition at 20 mg/kg, ig for 18 days measured twice a week relative to control; format: functional; details: NCI-H1975, po, 432 h, read-out: TGI; summary of the method: as §1
[30] = molecular target: Tyrosine-protein kinase JAK2 (Homo sapiens) (UniProt O60674); experiment: Inhibition of JAK2 (unknown origin) at 1 uM relative to control
[31] = molecular target: Proto-oncogene tyrosine-protein kinase Src (Homo sapiens) (UniProt P12931); experiment: Inhibition of SRC (unknown origin) at 1 uM relative to control
Proto-oncogene tyrosine-protein kinase Src (Homo sapiens), sequence (P12931 2-536 limits assumed): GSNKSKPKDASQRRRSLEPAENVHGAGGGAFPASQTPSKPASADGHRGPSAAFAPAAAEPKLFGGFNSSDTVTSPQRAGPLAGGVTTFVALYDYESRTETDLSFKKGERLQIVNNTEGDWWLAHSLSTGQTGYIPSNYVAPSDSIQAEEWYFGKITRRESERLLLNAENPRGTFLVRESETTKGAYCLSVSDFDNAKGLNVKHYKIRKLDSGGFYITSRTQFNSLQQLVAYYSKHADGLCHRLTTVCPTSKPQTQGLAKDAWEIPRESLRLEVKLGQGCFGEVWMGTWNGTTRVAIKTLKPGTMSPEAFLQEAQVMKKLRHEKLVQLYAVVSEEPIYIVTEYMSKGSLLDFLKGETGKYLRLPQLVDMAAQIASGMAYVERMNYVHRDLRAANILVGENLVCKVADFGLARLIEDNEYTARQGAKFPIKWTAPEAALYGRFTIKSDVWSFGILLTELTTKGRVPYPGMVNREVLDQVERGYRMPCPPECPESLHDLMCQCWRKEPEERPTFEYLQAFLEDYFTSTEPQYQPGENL

[32] = Oral bioavailability in Sprague-Dawley rat at 10 mg/kg administered via gavage after 24 hrs by LC-MS/MS analysis; format: ADME, organism-based; details: in vivo; summary of the method: as §2
[33] = test system: NCI-H1975; experiment: In vivo anti tumor activity against human NCI-H1975 cells xenografted in nude C.B-17 SCID mouse model assessed as relative tumor volume at 20 mg/kg, ig for 18 days measured twice a week relative to control; format: functional
Summary of the method: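 C.B-17 SCID mice received s.c. inoculation of 5 × 10^6 H1975 cells. At 100-150 mm3 they were randomized (n = 9 per group) and dosed intragastrically once daily for 18 days, with PBS as the control. Tumors were measured by caliper twice weekly, with V = length × width²/2. RTV = V/V0, and T/C% = treated mean RTV / control mean RTV × 100.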

[34] = molecular target: Focal adhesion kinase 1 (Homo sapiens) (UniProt Q05397); experiment: Inhibition of PTK2 (unknown origin) at 1 uM relative to control

## C=CC(=O)Nc1cc(Nc2nccc(-c3cn4c5c(cccc35)CCC4)n2)c(OC)cc1N(C)CCN(C)C
[1]
  inhibition: 66%
[2]
  inhibition: 110%
[3]
  Activity: 527.78 mm3
[4]
  inhibition: 56%
[5]
  inhibition: -6%
[6]
  inhibition: 0%
[7]
  inhibition: -10%
[8]
  IC50: 21.6 nM
[9]
  IC50: 109 nM
[10]
  CLint scaled: 64.8 mL/min/kg
[11]
  half-life: 33 min
[12]
  inhibition: 89%
[13]
  inhibition: 85%
[14]
  inhibition: 1%
[15]
  AUC(0-inf): 194 ng·h/mL
[16]
  inhibition: 2%
[17]
  inhibition: 48%
[18]
  inhibition: 5%
[19]
  inhibition: 52%
[20]
  inhibition in vivo at 5 mg/kg: 46.8%
[21]
  CLint scaled: 457 mL/min/kg
[22]
  inhibition: 39%
[23]
  inhibition: 20%
[24]
  Cmax: 111 ng/mL
[25]
  inhibition: 2%
[26]
  inhibition: 14%
[27]
  inhibition: 72%
[28]
  inhibition: 10%
[29]
  inhibition in vivo at 20 mg/kg: 96.3%
[30]
  inhibition: -6%
[31]
  inhibition: 16%
[32]
  bioavailability: 52.4%
[33]
  T/C: 12.1%
[34]
  inhibition: 73%
